Series [1] is described as follows: Dissociation constant, pKa of the compound with quinoline heteroaromatic N atom by pH titration method. It is filed as physicochemical.
Series [2] has as its system Plasmodium falciparum. Put plainly: Resistance index, ratio of IC50 for chloroquine-resistant Plasmodium falciparum K1 to IC50 for chloroquine-sensitive Plasmodium falciparum D10. It is filed as functional. In a few lines:
(§1)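 Resistance index is the IC50 against the resistant strain divided by the IC50 against D10. Both IC50s come from the lactate dehydrogenase growth assay on asexual blood stages, run by the same serial-dilution protocol.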

In the next series the test system is CHO. Put plainly: Cytotoxicity against CHO cells by MTT assay. The series is classed as cell-based. The note with it: Cricetulus griseus. The method in brief:
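CHO cells, MTT colorimetric growth read-out. Compound from a 2 mg/mL stock, tested from 100 μg/mL in 10-fold serial dilutions in complete medium (5 concentrations, lowest 0.01 μg/mL). Emetine reference. IC50 from nonlinear dose–response fitting; mean ± SEM, n = 3.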
(In general: Tetrazolium assays rely on reduction of a dye to a coloured formazan, in cell work by metabolically active cells.)

Series [3] concerns Plasmodium berghei. Description: Antimalarial activity against Plasmodium berghei infected in NMRI mouse assessed as host survival time at 30 mg/kg, po administered on day 0, 1 and 2 after postinfection (reference value: 4 days). The series is classed as functional. In a few lines:
(§2)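 P. berghei in female NMRI mice (modified Peters 4-day test): 0.2 mL of donor blood diluted to 10^8 parasitized erythrocytes/mL given i.v. Oral dosing starts 4 h postinfection, with further daily doses at 24, 48 and 72 h by regimen. Groups of 3 treated and 5 untreated mice. Survival followed to day 30, and survivors are checked for parasitemia.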

The subject of series [4] is Plasmodium falciparum. Put plainly: Antimalarial activity against erythrocyte stages of chloroquine-resistant Plasmodium falciparum K1 infected in human erythrocytes by lactate dehydrogenase assay. It is filed as functional, organism-based. The method in brief:
(§3)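 Asexual blood-stage P. falciparum in continuous culture (modified Trager–Jensen), read out by parasite lactate dehydrogenase. Stocks are 2 mg/mL in DMSO or methanol. […] IC50 comes from nonlinear dose–response fitting.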

Series [5] can be described thus: Dissociation constant, pKa of the compound with basic tertiary amino group by pH titration method. The series is classed as physicochemical.
Series [6] relates to Plasmodium berghei. Put plainly: Antimalarial activity against Plasmodium berghei infected in NMRI mouse assessed as reduction of parasitemia level at 30 mg/kg, po administered on day 0, 1 and 2 after postinfection (reference value: 0.13%). It is filed as functional. On the set-up: scale not given: the % may be the effect or the level left.
Series [7] concerns Plasmodium berghei. Put plainly: Antimalarial activity against Plasmodium berghei infected in NMRI mouse assessed as parasitized red blood cells level at 30 mg/kg, po administered on day 0, 1 and 2 after postinfection measured on day 4 (reference value: 78%). The series is classed as functional.
Series [8] relates to Plasmodium berghei. Description: Antimalarial activity against Plasmodium berghei infected in NMRI mouse assessed as reduction of parasitemia level at 100 mg/kg, po administered on day 0, 1 and 2 after postinfection (reference value: 0.11%). It is filed as functional. Set-up: scale not given: the % may be the effect or the level left.
Series [9] in a line: Inhibition of beta-hematin formation assessed as equivalents of drug relative to hematin for 50% inhibition at pH 4.5 by BHIA assay. It is filed as functional. In a few lines:
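β-Hematin formation mediated by 4.5 M acetate, pH 4.5, in a 96-well plate format. Unconverted hematin is dissolved with 5% (v/v) aqueous pyridine at pH 7.5, which leaves β-hematin undissolved. Result expressed as equivalents of compound relative to hematin at 50% inhibition.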

Series [10] has as its system Plasmodium berghei. Description: Antimalarial activity against Plasmodium berghei infected in NMRI mouse assessed as parasitized red blood cells level at 100 mg/kg, po administered on day 0, 1 and 2 after postinfection measured on day 4 (reference value: 78%). It is filed as functional.
Series [11] concerns Plasmodium falciparum. Description: Antimalarial activity against erythrocyte stages of chloroquine-sensitive Plasmodium falciparum D10 infected in human erythrocytes by lactate dehydrogenase assay. The series is classed as functional, organism-based. The method in brief: as §3
Series [12] can be described thus: Selectivity index, ratio of IC50 for CHO cells to IC50 for chloroquine-sensitive Plasmodium falciparum D10. It is filed as toxicity, cell-based. The note with it: hamster, read-out: Ratio IC50. The method in brief: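 The D10 value came from parasite lactate dehydrogenase read-out on erythrocytic cultures, 10 two-fold dilutions from 100 ng/mL, with nonlinear dose–response fitting.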

Series [13] relates to Plasmodium berghei. Description: Antimalarial activity against Plasmodium berghei infected in NMRI mouse assessed as host survival time at 100 mg/kg, po administered on day 0, 1 and 2 after postinfection (reference value: 4 days). It is filed as functional. The method in brief: as §2
Series [14] concerns the target T1, Chloroquine resistance transporter (Plasmodium falciparum, UniProt Q9N623).
T1 sequence (Q9N623 whole entry): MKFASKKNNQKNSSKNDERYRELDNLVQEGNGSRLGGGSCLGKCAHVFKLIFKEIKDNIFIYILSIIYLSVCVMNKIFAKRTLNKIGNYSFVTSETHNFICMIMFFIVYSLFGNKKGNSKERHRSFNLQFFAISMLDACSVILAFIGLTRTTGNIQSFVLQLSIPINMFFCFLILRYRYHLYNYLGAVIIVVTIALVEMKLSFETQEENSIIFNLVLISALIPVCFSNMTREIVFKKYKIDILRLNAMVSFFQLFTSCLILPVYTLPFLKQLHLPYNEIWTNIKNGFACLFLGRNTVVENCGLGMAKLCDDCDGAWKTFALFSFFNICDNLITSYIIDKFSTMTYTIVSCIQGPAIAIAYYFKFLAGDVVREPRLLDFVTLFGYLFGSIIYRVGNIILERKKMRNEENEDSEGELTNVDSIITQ
Put plainly: Inhibition of chloroquine-resistant Plasmodium falciparum Dd2 chloroquine resistance transporter expressed in xenopus laevis oocytes assessed as inhibition of [3H]chloroquine uptake after 1 to 2 hrs. The series is classed as cell-based, Oocyte.

Series [15] concerns Plasmodium berghei. Description: Antimalarial activity against Plasmodium berghei infected in NMRI mouse assessed as parasitized red blood cells level at 100 mg/kg, po administered as single dose 4 hrs post infection measured on day 4 (reference value: 78%).
The subject of series [16] is Plasmodium falciparum. Put plainly: Resistance index, ratio of IC50 for chloroquine-resistant Plasmodium falciparum Dd2 to IC50 for chloroquine-sensitive Plasmodium falciparum D10. It is filed as functional. In a few lines:
as §1

The test system of series [17] is Plasmodium berghei. Put plainly: Antimalarial activity against Plasmodium berghei infected in NMRI mouse assessed as reduction of parasitemia level at 30 mg/kg, po administered as single dose 4 hrs post infection (reference value: 2.76%). Set-up: scale not given: the % may be the effect or the level left.
Series [18] concerns Plasmodium berghei. Put plainly: Antimalarial activity against Plasmodium berghei infected in NMRI mouse assessed as reduction of parasitemia level at 100 mg/kg, po administered as single dose 4 hrs post infection (reference value: 0.16%). Set-up: scale not given: the % may be the effect or the level left.
Series [19] deals with Plasmodium falciparum. Description: Resistance index, ratio of IC50 for chloroquine-resistant Plasmodium falciparum RSA11 to IC50 for chloroquine-sensitive Plasmodium falciparum D10. It is filed as functional. In a few lines: as §1
For series [20], the system named is Plasmodium falciparum. Put plainly: Resistance index, ratio of IC50 for chloroquine-resistant Plasmodium falciparum W2 to IC50 for chloroquine-sensitive Plasmodium falciparum D10. The series is classed as functional. In a few lines: as §1
Series [21] deals with Plasmodium berghei. Put plainly: Antimalarial activity against Plasmodium berghei infected in NMRI mouse assessed as parasitized red blood cells level at 30 mg/kg, po administered as single dose 4 hrs post infection measured on day 4 (reference value: 78%).
For series [22], the system named is Plasmodium falciparum. Description: Antimalarial activity against erythrocyte stages of chloroquine-resistant Plasmodium falciparum Dd2 infected in human erythrocytes by lactate dehydrogenase assay. The series is classed as functional, organism-based. The method in brief:
as §3

The target in series [23] is T2, Chloroquine resistance transporter (Plasmodium falciparum) (UniProt Q9N623).
T2 sequence (whole entry): T1 sequence (Q9N623 whole entry)
Put plainly: Inhibition of chloroquine-sensitive Plasmodium falciparum D10 chloroquine resistance transporter expressed in xenopus laevis oocytes assessed as inhibition of [3H]chloroquine uptake after 1 to 2 hrs. The series is classed as cell-based. The note with it: Oocyte.

The subject of series [24] is Plasmodium falciparum. Description: Antimalarial activity against erythrocyte stages of chloroquine-resistant Plasmodium falciparum W2 infected in human erythrocytes by lactate dehydrogenase assay. The series is classed as functional, organism-based. In a few lines:
as §3

The test system of series [25] is Plasmodium falciparum. Put plainly: Antimalarial activity against erythrocyte stages of chloroquine-resistant Plasmodium falciparum RSA11 infected in human erythrocytes by lactate dehydrogenase assay. It is filed as functional, organism-based. In a few lines: as §3
The subject of series [26] is Plasmodium berghei. Put plainly: Antimalarial activity against Plasmodium berghei infected in NMRI mouse assessed as host survival time at 100 mg/kg, po administered as a single dose 4 hrs post infection (reference value: 4 days).
The test system of series [27] is Plasmodium berghei. Put plainly: Antimalarial activity against Plasmodium berghei infected in NMRI mouse assessed as host survival time at 30 mg/kg, po administered as a single dose 4 hrs post infection (reference value: 4 days).
The subject of series [28] is Plasmodium berghei. Put plainly: Antimalarial activity against Plasmodium berghei infected in NMRI mouse assessed as parasitized red blood cells level at 30 mg/kg, po administered on day 0, 1, 2 and 3 after postinfection measured on day 4 (reference value: 78%). The series is classed as functional.
Series [29] deals with Plasmodium berghei. Description: Antimalarial activity against Plasmodium berghei infected in NMRI mouse assessed as reduction of parasitemia level at 30 mg/kg, po administered on day 0, 1, 2 and 3 after postinfection (reference value: 0.38%). It is filed as functional. Set-up: scale not given: the % may be the effect or the level left.
The subject of series [30] is Plasmodium berghei. Put plainly: Antimalarial activity against Plasmodium berghei infected in NMRI mouse assessed as host survival time at 100 mg/kg, po administered on day 0, 1, 2 and 3 after postinfection (reference value: 4 days). The series is classed as functional. In a few lines: as §2
The test system of series [31] is Plasmodium berghei. Description: Antimalarial activity against Plasmodium berghei infected in NMRI mouse assessed as host survival time at 30 mg/kg, po administered on day 0, 1, 2 and 3 after postinfection (reference value: 4 days). The series is classed as functional. The method in brief: as §2
The test system of series [32] is Plasmodium berghei. Description: Antimalarial activity against Plasmodium berghei infected in NMRI mouse assessed as reduction of parasitemia level at 100 mg/kg, po administered on day 0, 1, 2 and 3 after postinfection (reference value: 0.12%). The series is classed as functional. On the set-up: scale not given: the % may be the effect or the level left.
Series [33] relates to Plasmodium berghei. Description: Antimalarial activity against Plasmodium berghei infected in NMRI mouse assessed as parasitized red blood cells level at 100 mg/kg, po administered on day 0, 1, 2 and 3 after postinfection measured on day 4 (reference value: 78%). It is filed as functional.

Calls of active or inactive are those of the source. No cut-off for these calls is given here.

By pKa is commonly meant the pH at which an ionisable group is half protonated. With `CN(Cc1ccccc1)Cc1cccc(CNc2ccnc3cc(Cl)ccc23)c1`, the pKa in [1] turned out to be 7.63; in series [5] it was 9.77. Besides, in the series with Plasmodium falciparum [2], the “Ratio IC50” value is reported as 1. For the same compound, the IC50 in the series on CHO amounted to 70 µM; in the series on Plasmodium falciparum [4], 43 nM; in series [9], 0.69 equivalents; in the series on Plasmodium falciparum [11] it was 41 nM; in series [14], 36 µM. Moreover, the Time in the series with Plasmodium berghei [3] is 16.7 days; with Plasmodium berghei [13], 30 days. Moreover, the Activity in the series with Plasmodium berghei [6] was 99.9%; in the series on Plasmodium berghei [7], 0.1%; with Plasmodium berghei [8], 99.9%; with Plasmodium berghei [10], 0.09%. For the same compound, the selectivity ratio in [12] was determined as 1270.

Consider `CN(Cc1ccccc1)Cc1ccc(CNc2ccnc3cc(Cl)ccc23)cc1`, for which the pKa in [1] turned out to be 7.56; in series [5] it was 9.9. Besides, the “Ratio IC50” value in the series with Plasmodium falciparum [2] amounted to 0.9; in the series with Plasmodium falciparum [16], 1.2; with Plasmodium falciparum [19] it was 1.7; in the series with Plasmodium falciparum [20] it was 1. The IC50 was greater than 249 µM in the series with CHO; 25 nM with Plasmodium falciparum [4]; 26 nM with Plasmodium falciparum [22]; 0.32 equivalents in [9]; 23 nM in the series on Plasmodium falciparum [24]; 38 nM in the series with Plasmodium falciparum [25]. For the same compound, the IC50 with Plasmodium falciparum [11] was found to be 22 nM; in series [14] it was 69 µM. The Activity with Plasmodium berghei [15] is reported as 0.12%; with Plasmodium berghei [17] it was 97%; in the series with Plasmodium berghei [18] it was 99.8%; with Plasmodium berghei [21], 2.16%. The inhibition entry in series [23] is “Active”. In series [12], the selectivity ratio was greater than 9220. For the same compound, the Time was determined as 10 days in the series with Plasmodium berghei [26] and 6.7 days in the series with Plasmodium berghei [27].

In the case of `CN(Cc1ccccc1)Cc1ccccc1CNc1ccnc2cc(Cl)ccc12`, the pKa in series [1] was 7.57; in series [5] it was 9.85. Moreover, the Activity worked out at 0.3% in the series on Plasmodium berghei [28], 99.6% in the series on Plasmodium berghei [29], 99.9% with Plasmodium berghei [32] and 0.09% in the series with Plasmodium berghei [33]. The “Ratio IC50” value with Plasmodium falciparum [2] was 0.9. The IC50 is 122 nM in the series with Plasmodium falciparum [4], 1.1 equivalents in [9], 140 nM in the series on Plasmodium falciparum [11] and 58 µM in series [14]. For the same compound, the Time with Plasmodium berghei [30] was determined as 30 days; in the series with Plasmodium berghei [31] it was 20.7 days.

For the origin of these results see ChEMBL document CHEMBL1828581 (J Med Chem, 2011).
